Measurements as given in ChEMBL document CHEMBL1152173, “Synthesis and in vitro evaluation of the antifungal activities of dihydropyrimidinones” (2008).
≈ marks a conversion by molar mass, not a printed value. Calls of active or inactive are those of the source. The calls are words filed in the database; no cut-off is given here.

Key:
[1] = test system: Trichoderma hamatum; experiment: Antifungal activity against Trichoderma hamatum assessed as radial growth at 3% after 72 hrs by poison food technique of Flack relative to control; type: functional
[2] = test system: Aspergillus niger; experiment: Antifungal activity against Aspergillus niger assessed as radial growth at 0.5% after 72 hrs by poison food technique of Flack relative to control; type: functional
[3] = test system: Trichoderma hamatum; experiment: Antifungal activity against Trichoderma hamatum assessed as radial growth at 0.5% after 48 hrs by poison food technique of Flack relative to control; type: functional
[4] = test system: Trichoderma koningii; experiment: Antifungal activity against Trichoderma koningii assessed as radial growth at 1% after 24 hrs by poison food technique of Flack relative to control; type: functional
How it was run: (§1)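 Acetone stock added to molten sterilized PDA to final 0.5–7%, plated in 90 mm dishes with compound-free plates as control. Each plate was inoculated with a 9 mm disc from a 4-day-old culture, incubated at 25 ± 1 °C, and colony diameter measured at 24 h intervals. % inhibition = (control − treatment)/control × 100; three replicates averaged.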

[5] = test system: Trichoderma koningii; experiment: Antifungal activity against Trichoderma koningii assessed as radial growth at 3% after 72 hrs by poison food technique of Flack relative to control; type: functional; how it was run: as §1
[6] = test system: Trichoderma koningii; experiment: Antifungal activity against Trichoderma koningii assessed as radial growth at 0.5% after 48 hrs by poison food technique of Flack relative to control; type: functional; how it was run: as §1
[7] = test system: Trichoderma hamatum; experiment: Antifungal activity against Trichoderma hamatum assessed as radial growth at 7% after 48 hrs by poison food technique of Flack relative to control; type: functional; how it was run: as §1
[8] = test system: Trichoderma hamatum; experiment: Antifungal activity against Trichoderma hamatum assessed as radial growth at 7% after 24 hrs by poison food technique of Flack relative to control; type: functional; how it was run: as §1
[9] = test system: Aspergillus niger; experiment: Antifungal activity against Aspergillus niger assessed as radial growth at 1% after 72 hrs by poison food technique of Flack relative to control; type: functional
[10] = test system: Trichoderma hamatum; experiment: Antifungal activity against Trichoderma hamatum assessed as radial growth at 1% after 24 hrs by poison food technique of Flack relative to control; type: functional
[11] = test system: Aspergillus niger; experiment: Antifungal activity against Aspergillus niger assessed as radial growth at 7% after 24 hrs by poison food technique of Flack relative to control; type: functional
[12] = test system: Aspergillus niger; experiment: Antifungal activity against Aspergillus niger assessed as radial growth at 7% after 72 hrs by poison food technique of Flack relative to control; type: functional
[13] = test system: Trichoderma koningii; experiment: Antifungal activity against Trichoderma koningii assessed as radial growth at 5% after 72 hrs by poison food technique of Flack relative to control; type: functional; how it was run: as §1
[14] = test system: Trichoderma hamatum; experiment: Antifungal activity against Trichoderma hamatum assessed as radial growth at 1% after 72 hrs by poison food technique of Flack relative to control; type: functional
[15] = test system: Aspergillus niger; experiment: Antifungal activity against Aspergillus niger assessed as radial growth at 0.5% after 24 hrs by poison food technique of Flack relative to control; type: functional
[16] = test system: Trichoderma koningii; experiment: Antifungal activity against Trichoderma koningii assessed as radial growth at 0.5% after 24 hrs by poison food technique of Flack relative to control; type: functional; how it was run: as §1
[17] = test system: Trichoderma hamatum; experiment: Antifungal activity against Trichoderma hamatum assessed as radial growth at 1% after 48 hrs by poison food technique of Flack relative to control; type: functional
[18] = test system: Trichoderma koningii; experiment: Antifungal activity against Trichoderma koningii assessed as radial growth at 3% after 24 hrs by poison food technique of Flack relative to control; type: functional; how it was run: as §1
[19] = test system: Trichoderma hamatum; experiment: Antifungal activity against Trichoderma hamatum assessed as radial growth at 3% after 48 hrs by poison food technique of Flack relative to control; type: functional
[20] = test system: Aspergillus niger; experiment: Antifungal activity against Aspergillus niger assessed as radial growth at 1% after 48 hrs by poison food technique of Flack relative to control; type: functional
[21] = test system: Trichoderma koningii; experiment: Antifungal activity against Trichoderma koningii assessed as radial growth at 7% after 24 hrs by poison food technique of Flack relative to control; type: functional; how it was run: as §1
[22] = test system: Trichoderma hamatum; experiment: Antifungal activity against Trichoderma hamatum assessed as radial growth at 5% after 72 hrs by poison food technique of Flack relative to control; type: functional; how it was run: as §1
[23] = test system: Aspergillus niger; experiment: Antifungal activity against Aspergillus niger; type: functional
[24] = test system: Trichoderma koningii; experiment: Antifungal activity against Trichoderma koningii assessed as radial growth at 5% after 24 hrs by poison food technique of Flack relative to control; type: functional; how it was run: as §1
[25] = test system: Trichoderma koningii; experiment: Antifungal activity against Trichoderma koningii assessed as radial growth at 7% after 48 hrs by poison food technique of Flack relative to control; type: functional; how it was run: as §1
[26] = test system: Trichoderma koningii; experiment: Antifungal activity against Trichoderma koningii assessed as radial growth at 1% after 48 hrs by poison food technique of Flack relative to control; type: functional; how it was run: as §1
[27] = test system: Aspergillus niger; experiment: Antifungal activity against Aspergillus niger assessed as radial growth at 0.5% after 48 hrs by poison food technique of Flack relative to control; type: functional
[28] = test system: Trichoderma koningii; experiment: Antifungal activity against Trichoderma koningii; type: functional
[29] = test system: Aspergillus niger; experiment: Antifungal activity against Aspergillus niger assessed as radial growth at 3% after 48 hrs by poison food technique of Flack relative to control; type: functional
[30] = test system: Trichoderma hamatum; experiment: Antifungal activity against Trichoderma hamatum assessed as radial growth at 0.5% after 72 hrs by poison food technique of Flack relative to control; type: functional
[31] = test system: Aspergillus niger; experiment: Antifungal activity against Aspergillus niger assessed as radial growth at 3% after 72 hrs by poison food technique of Flack relative to control; type: functional
[32] = test system: Aspergillus niger; experiment: Antifungal activity against Aspergillus niger assessed as radial growth at 5% after 72 hrs by poison food technique of Flack relative to control; type: functional
[33] = test system: Trichoderma koningii; experiment: Antifungal activity against Trichoderma koningii assessed as radial growth at 1% after 72 hrs by poison food technique of Flack relative to control; type: functional; how it was run: as §1
[34] = test system: Aspergillus niger; experiment: Antifungal activity against Aspergillus niger assessed as radial growth at 5% after 48 hrs by poison food technique of Flack relative to control; type: functional
[35] = test system: Aspergillus niger; experiment: Antifungal activity against Aspergillus niger assessed as radial growth at 5% after 24 hrs by poison food technique of Flack relative to control; type: functional
[36] = test system: Trichoderma koningii; experiment: Antifungal activity against Trichoderma koningii assessed as radial growth at 3% after 48 hrs by poison food technique of Flack relative to control; type: functional; how it was run: as §1
[37] = test system: Trichoderma hamatum; experiment: Antifungal activity against Trichoderma hamatum assessed as radial growth at 3% after 24 hrs by poison food technique of Flack relative to control; type: functional
[38] = test system: Aspergillus niger; experiment: Antifungal activity against Aspergillus niger assessed as radial growth at 1% after 24 hrs by poison food technique of Flack relative to control; type: functional
[39] = test system: Trichoderma koningii; experiment: Antifungal activity against Trichoderma koningii assessed as radial growth at 5% after 48 hrs by poison food technique of Flack relative to control; type: functional; how it was run: as §1
[40] = test system: Trichoderma hamatum; experiment: Antifungal activity against Trichoderma hamatum assessed as radial growth at 7% after 24 hrs by poison food technique of Flack; type: functional, organism-based
How it was run: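 Poisoned-food method: acetone stock mixed into molten sterilized potato dextrose agar to final 0.5, 1, 3, 5 or 7%, poured into 90 mm plates. Plates were inoculated with a 9 mm mycelial disc from a 4-day-old pure culture and incubated at 25 ± 1 °C. Colony diameter (mm) was read every 24 h; mean of three replicates.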

[41] = test system: Trichoderma hamatum; experiment: Antifungal activity against Trichoderma hamatum assessed as radial growth at 5% after 24 hrs by poison food technique of Flack relative to control; type: functional; how it was run: as §1
[42] = test system: Trichoderma koningii; experiment: Antifungal activity against Trichoderma koningii assessed as radial growth at 7% after 72 hrs by poison food technique of Flack relative to control; type: functional; how it was run: as §1
[43] = test system: Trichoderma hamatum; experiment: Antifungal activity against Trichoderma hamatum assessed as radial growth at 7% after 72 hrs by poison food technique of Flack relative to control; type: functional; how it was run: as §1
[44] = test system: Aspergillus niger; experiment: Antifungal activity against Aspergillus niger assessed as radial growth at 7% after 48 hrs by poison food technique of Flack relative to control; type: functional

## CCOC(=O)C1=C(C)NC(=S)NC1c1ccccc1 (stereo not drawn)
[1]
  inhibition (INH): 37.65%
[2]
  inhibition (INH): 0%
[3]
  inhibition (INH): 8.81%
[4]
  inhibition (INH): 0%
[5]
  inhibition (INH): 62.71%
[6]
  inhibition (INH): 0%
[7]
  inhibition (INH): 100%
[8]
  inhibition (INH): 100%
[9]
  inhibition (INH): 0%
[10]
  inhibition (INH): 47.78%
[11]
  inhibition (INH): 100%
[12]
  inhibition (INH): 100%
[13]
  inhibition (INH): 79.82%
[14]
  inhibition (INH): 0%
[15]
  inhibition (INH): 0%
[16]
  inhibition (INH): 0%
[17]
  inhibition (INH): 18.65%
[18]
  inhibition (INH): 56.03%
[19]
  inhibition (INH): 67.62%
[20]
  inhibition (INH): 0%
[21]
  inhibition (INH): 91.34%
[22]
  inhibition (INH): 94.96%
[23]
  MIC: 0.35 µg/mL (≈ 1.27 µM)
[24]
  inhibition (INH): 89.2%
[25]
  inhibition (INH): 90.96%
[26]
  inhibition (INH): 0%
[27]
  inhibition (INH): 0%
[28]
  MIC: 0.025 µg/mL (≈ 0.0905 µM)
[29]
  inhibition (INH): 47.81%
[30]
  inhibition (INH): 0%
[31]
  inhibition (INH): 36.36%
[32]
  inhibition (INH): 55.63%
[33]
  inhibition (INH): 0%
[34]
  inhibition (INH): 54.54%
[35]
  inhibition (INH): 33.33%
[36]
  inhibition (INH): 68.08%
[37]
  inhibition (INH): 67.13%
[38]
  inhibition (INH): 0%
[39]
  inhibition (INH): 87.34%
[40]
  Activity: Active
[41]
  inhibition (INH): 89.18%
[42]
  inhibition (INH): 84.42%
[43]
  inhibition (INH): 95.98%
[44]
  inhibition (INH): 100%

## CCOC(=O)C1=C(C)NC(=O)NC1c1ccc(N(C)C)cc1 (stereo not drawn)
[1]
  inhibition (INH): 73.04%
[2]
  inhibition (INH): 35.69%
[3]
  inhibition (INH): 0%
[4]
  inhibition (INH): 9.36%
[5]
  inhibition (INH): 59.58%
[6]
  inhibition (INH): 9.67%
[7]
  inhibition (INH): 96.38%
[8]
  inhibition (INH): 100%
[9]
  inhibition (INH): 46.4%
[10]
  inhibition (INH): 0%
[11]
  inhibition (INH): 100%
[12]
  inhibition (INH): 100%
[13]
  inhibition (INH): 79.15%
[14]
  inhibition (INH): 0%
[15]
  inhibition (INH): 38.28%
[16]
  inhibition (INH): 4%
[17]
  inhibition (INH): 0%
[18]
  inhibition (INH): 84%
[19]
  inhibition (INH): 75.31%
[20]
  inhibition (INH): 47.25%
[21]
  inhibition (INH): 100%
[22]
  inhibition (INH): 86.83%
[23]
  MIC: 0.35 µg/mL (≈ 1.15 µM)
[24]
  inhibition (INH): 100%
[25]
  inhibition (INH): 87.09%
[26]
  inhibition (INH): 48.38%
[27]
  inhibition (INH): 41.66%
[28]
  MIC: 0.025 µg/mL (≈ 0.0824 µM)
[29]
  inhibition (INH): 75%
[30]
  inhibition (INH): 0%
[31]
  inhibition (INH): 74.11%
[32]
  inhibition (INH): 88.42%
[33]
  inhibition (INH): 48.29%
[34]
  inhibition (INH): 87.5%
[35]
  inhibition (INH): 100%
[36]
  inhibition (INH): 64.51%
[37]
  inhibition (INH): 77.38%
[38]
  inhibition (INH): 42.85%
[39]
  inhibition (INH): 87.09%
[40]
  Activity: Active
[41]
  inhibition (INH): 84.2%
[42]
  inhibition (INH): 80%
[43]
  inhibition (INH): 93.82%
[44]
  inhibition (INH): 100%
